Experimental data reported in PMC5891368 (European journal of medicinal chemistry, 2018).
Entries after “also recorded” stand apart in the source; their conditions may differ.

What was measured:
xylene-induced ear edema [1] = test: xylene-induced ear edema model; format: in vivo, mouse; settings: after treatment with compound
phosphorylation of Akt = test: Western blot, CXCL12 induced phosphorylation of Akt; format: cell-based; settings: dose-dependent
Outline: (§1)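 Rabbit monoclonal primaries (1:500, overnight, 4 °C) were phospho-Akt Ser473 with pan-Akt for Akt, and phospho-p44/42 MAPK Thr202/Tyr204 with total p44/42 for p44/42. Detection used HRP goat anti-rabbit (1:10000, 1 h) and enhanced chemiluminescence.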

[2] = test system: phosphorylation of p44/42; test: Western blot, CXCL12 induced phosphorylation of p44/42; format: cell-based
Outline: as §1

MDA-MB-231 cells [3] = test: cytotoxicity, cell viability; format: cell-based, human; settings: MDA-MB-231 (CXCR4-positive); up to 10 μM; MTT
Outline: (§2)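 Cells were seeded at 3000 per well in 96-well plates and grown 24 h at 37 °C in a CO2 incubator. They were then exposed at 37 °C to test compound or vehicle control. CellTiter 96AQ (MTT-type) reagent was added for a further 2 h, and absorbance was read at 490 nm.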

MCF-10A cells = test: cytotoxicity, cell viability; format: cell-based; settings: up to 10 μM, MTT
SKBR3 cells = test: cytotoxicity, cell viability; format: cell-based; settings: SKBR3 (CXCR4-positive); MTT; 72 h
Outline: as §2

MCF-7 cells = test: cytotoxicity, cell viability; format: cell-based; settings: MCF-7 (CXCR4-positive); MTT; 72 h
Outline: as §2

AC1-ExR cells = test: cytotoxicity, cell viability; format: cell-based; settings: AC1-ExR (CXCR4-positive); MTT; 72 h
Outline: as §2

184A1N4 cells = test: cytotoxicity, cell viability; format: cell-based; settings: 184A1N4 (CXCR4-negative); MTT; 72 h
Outline: as §2

MDA-MB-231 cells [4] = test: Matrigel invasion assay induced by CXCR4/CXCL12; format: cell-based; settings: Homo sapiens, MDA-MB-231, 22 h, read-out: inhibition of Matrigel invasion
Outline: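 MDA-MB-231 cells were pre-treated with test compound at 100 nM and then seeded in the top chamber of a Matrigel invasion chamber in serum-free medium. CXCL12α at 200 ng/mL in the bottom chamber served as chemoattractant. After 22 h in a humidified incubator, non-invading cells were swabbed off. Invading cells were methanol-fixed, stained with H&E and counted to give percent invasion.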

xylene-induced ear edema [5] = settings: mouse, in vivo; cited from earlier work

Row | SMILES | number of inflammatory cells in inflammatory tissues (histological analysis) (xylene-induced ear edema [1]) | swollen volume and thickness of the mouse ear (histological analysis) (xylene-induced ear edema [1]) | active concentration for inhibition of Akt phosphorylation (phosphorylation of Akt) [nM] | concentration suppressing phosphorylation of p44 [2] [nM] | antiproliferative activity / cytotoxicity (MDA-MB-231 cells [3]) | antiproliferative activity / cytotoxicity (MCF-10A cells) | antiproliferative activity / cytotoxicity (SKBR3 cells) | antiproliferative activity / cytotoxicity (MCF-7 cells) | antiproliferative activity / cytotoxicity (AC1-ExR cells) | antiproliferative activity / cytotoxicity (184A1N4 cells) | inhibition at 0.1 µM (MDA-MB-231 cells [4]) [%] | toxicity in this animal model (xylene-induced ear edema [5])
1 | O=C(NCc1ccc(CNS(=O)(=O)c2ccccc2)cc1)c1ccc(CNc2ncccn2)cc1 [Compound 7a, N-(4-(phenylsulfonamidomethyl)benzyl)-4-((pyrimidin-2-ylamino)methyl)benzamide] | significantly decreased | significantly reduced | 1 | 0.1 | did not inhibit the proliferation; also recorded: no statistically significant differences | did not inhibit the proliferation | no statistically significant differences | no statistically significant differences | no statistically significant differences | no statistically significant differences |  | 
2 | c1cc(CN2CCCNCCNCCCNCC2)ccc1CN1CCCNCCNCCCNCC1 [AMD3100] |  |  |  |  |  |  |  |  |  |  | 55 | serious toxicity
